Legend:
[1] = system: Tyrosine-protein kinase ABL1 (Homo sapiens), P00519 [F317I]; assay: Binding affinity to human non-phosphorylated ABL1 F317I mutant (S229 to K512 residues) expressed in HEK293 cells at 1 uM by Kinomescan method relative to control; format: cell-based
[2] = biological target: Serine/threonine-protein kinase B-raf (Homo sapiens) (UniProt P15056); assay: Binding affinity to wild-type human partial length BRAF (S429 to E741 residues) expressed in HEK293 cells at 1 uM by Kinomescan method relative to control; format: cell-based
[3] = biological target: Casein kinase I isoform alpha (Homo sapiens) (UniProt P48729); assay: Binding affinity to wild-type human partial length CSNK1A1 (M1 to L450 residues) expressed in HEK293 cells at 1 uM by Kinomescan method relative to control; format: cell-based
[4] = biological target: Serine/threonine-protein kinase DCLK1 (Homo sapiens) (UniProt O15075); assay: Binding affinity to wild-type human partial length DCAMKL1 (L270 to A662 residues) expressed in HEK293 cells at 1 uM by Kinomescan method relative to control; format: cell-based
[5] = biological target: Serine/threonine-protein kinase 17A (Homo sapiens) (UniProt Q9UEE5); assay: Binding affinity to wild-type human partial length DRAK1 (R32 to E363 residues) expressed in Escherichia coli BL21 at 1 uM by Kinomescan method relative to control
[6] = biological target: Epidermal growth factor receptor (Homo sapiens) (UniProt P00533); assay: Binding affinity to human partial length EGFR E746-A750del mutant expressed in Escherichia coli BL21 at 1 uM by Kinomescan method relative to control
[7] = biological target: Ephrin type-A receptor 2 (Homo sapiens) (UniProt P29317); assay: Binding affinity to wild-type human partial length EPHA2 (T593 to V891 residues) expressed in Escherichia coli BL21 at 1 uM by Kinomescan method relative to control
[8] = biological target: Ephrin type-B receptor 1 (Homo sapiens) (UniProt P54762); assay: Binding affinity to wild-type human partial length EPHB1 (P589 to T911 residues) expressed in Escherichia coli BL21 at 1 uM by Kinomescan method relative to control
[9] = biological target: Mitogen-activated protein kinase 7 (Homo sapiens) (UniProt Q13164); assay: Binding affinity to wild-type human partial length ERK5 (M1 to A409 residues) expressed in Escherichia coli BL21 at 1 uM by Kinomescan method relative to control
[10] = biological target: Homeodomain-interacting protein kinase 1 (Homo sapiens) (UniProt Q86Z02); assay: Binding affinity to wild-type human partial length HIPK1 (M146 to I555 residues) expressed in HEK293 cells at 1 uM by Kinomescan method relative to control; format: cell-based
[11] = biological target: Tyrosine-protein kinase JAK1 (Homo sapiens) (UniProt P23458); assay: Binding affinity to wild-type human partial length JAK1 JH2 pseudokinase domain (R537 to D855 residues) expressed in HEK293 cells at 1 uM by Kinomescan method relative to control; format: cell-based
[12] = system: Mast/stem cell growth factor receptor Kit (Homo sapiens), P10721 [V559D,V654A]; assay: Binding affinity to human partial length KIT V559D/V654A double mutant (Y545 to D952 residues) expressed in Escherichia coli BL21 at 1 uM by Kinomescan method relative to control
[13] = biological target: Mitogen-activated protein kinase kinase kinase 13 (Homo sapiens) (UniProt O43283); assay: Binding affinity to wild-type human full length LZK (M1 to W966 residues) expressed in HEK293 cells at 1 uM by Kinomescan method relative to control; format: cell-based
Method in brief: (§1)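 Run as one kinome-wide competition binding panel with each compound at a single fixed concentration. Results were plotted as a kinome-wide selectivity map.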

[14] = biological target: Maternal embryonic leucine zipper kinase (Homo sapiens) (UniProt Q14680); assay: Binding affinity to wild-type human full length MELK (M1 to V651 residues) expressed in Escherichia coli BL21 at 1 uM by Kinomescan method relative to control; method in brief: as §1
[15] = biological target: Serine/threonine-protein kinase MRCK beta (Homo sapiens) (UniProt Q9Y5S2); assay: Binding affinity to wild-type human partial length MRCKB (L56 to S417 residues) expressed in Escherichia coli BL21 at 1 uM by Kinomescan method relative to control
[16] = biological target: Muscle, skeletal receptor tyrosine-protein kinase (Homo sapiens) (UniProt O15146); assay: Binding affinity to wild-type human partial length MUSK (M553 to V869 residues) expressed in Escherichia coli BL21 at 1 uM by Kinomescan method relative to control
[17] = biological target: Serine/threonine-protein kinase Nek11 (Homo sapiens) (UniProt Q8NG66); assay: Binding affinity to wild-type human partial length NEK11 (M1 to E313 residues) expressed in HEK293 cells at 1 uM by Kinomescan method relative to control; format: cell-based
[18] = biological target: Serine/threonine-protein kinase NIM1 (Homo sapiens) (UniProt Q8IY84); assay: Binding affinity to wild-type human partial length NIM1 (Q44 to N355 residues) expressed in HEK293 cells at 1 uM by Kinomescan method relative to control; format: cell-based
[19] = system: Phosphatidylinositol 4,5-bisphosphate 3-kinase catalytic subunit alpha isoform (Homo sapiens), P42336 [H1047Y]; assay: Binding affinity to human partial length PIK3CA H1047Y mutant (R108 to N1068 residues) expressed in HEK293 cells at 1 uM by Kinomescan method relative to control; format: cell-based
[20] = biological target: Dual serine/threonine and tyrosine protein kinase (Homo sapiens) (UniProt Q6XUX3); assay: Binding affinity to wild-type human full length RIPK5 (M1 to T929 residues) expressed in HEK293 cells at 1 uM by Kinomescan method relative to control; format: cell-based
[21] = biological target: Ribosomal protein S6 kinase alpha-1 (Homo sapiens) (UniProt Q15418); assay: Binding affinity to wild-type human partial length N-terminal RSK1 Kinase domain 1 (M1 to E388 residues) expressed in Escherichia coli BL21 at 1 uM by Kinomescan method relative to control
[22] = biological target: Serine/threonine-protein kinase SIK1 (Homo sapiens) (UniProt P57059); assay: Binding affinity to wild-type human partial length SIK (M1 to Y304 residues) expressed in Escherichia coli BL21 at 1 uM by Kinomescan method relative to control
[23] = biological target: Non-receptor tyrosine-protein kinase TYK2 (Homo sapiens) (UniProt P29597); assay: Binding affinity to wild-type human partial length TYK2 JH1 catalytic domain (V877 to C1187 residues) expressed in HEK293 cells at 1 uM by Kinomescan method relative to control; format: cell-based
[24] = biological target: Serine/threonine-protein kinase ULK3 (Homo sapiens) (UniProt Q6PHR2); assay: Binding affinity to wild-type human partial length ULK3 (M1 to Q290 residues) expressed in HEK293 cells at 1 uM by Kinomescan method relative to control; format: cell-based
[25] = biological target: Serine/threonine-protein kinase 32B (Homo sapiens) (UniProt Q9NY57); assay: Binding affinity to wild-type human full length YANK2 (M1 to S414 residues) expressed in Escherichia coli BL21 at 1 uM by Kinomescan method relative to control
Method in brief: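 Kinome-wide competition binding panel run by an outside provider, with each compound tested at a single concentration. Activity is read against the kinase panel.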

Sequence of Homeodomain-interacting protein kinase 1 (Homo sapiens) (Q86Z02 whole entry, looked up, the tested form may be a part): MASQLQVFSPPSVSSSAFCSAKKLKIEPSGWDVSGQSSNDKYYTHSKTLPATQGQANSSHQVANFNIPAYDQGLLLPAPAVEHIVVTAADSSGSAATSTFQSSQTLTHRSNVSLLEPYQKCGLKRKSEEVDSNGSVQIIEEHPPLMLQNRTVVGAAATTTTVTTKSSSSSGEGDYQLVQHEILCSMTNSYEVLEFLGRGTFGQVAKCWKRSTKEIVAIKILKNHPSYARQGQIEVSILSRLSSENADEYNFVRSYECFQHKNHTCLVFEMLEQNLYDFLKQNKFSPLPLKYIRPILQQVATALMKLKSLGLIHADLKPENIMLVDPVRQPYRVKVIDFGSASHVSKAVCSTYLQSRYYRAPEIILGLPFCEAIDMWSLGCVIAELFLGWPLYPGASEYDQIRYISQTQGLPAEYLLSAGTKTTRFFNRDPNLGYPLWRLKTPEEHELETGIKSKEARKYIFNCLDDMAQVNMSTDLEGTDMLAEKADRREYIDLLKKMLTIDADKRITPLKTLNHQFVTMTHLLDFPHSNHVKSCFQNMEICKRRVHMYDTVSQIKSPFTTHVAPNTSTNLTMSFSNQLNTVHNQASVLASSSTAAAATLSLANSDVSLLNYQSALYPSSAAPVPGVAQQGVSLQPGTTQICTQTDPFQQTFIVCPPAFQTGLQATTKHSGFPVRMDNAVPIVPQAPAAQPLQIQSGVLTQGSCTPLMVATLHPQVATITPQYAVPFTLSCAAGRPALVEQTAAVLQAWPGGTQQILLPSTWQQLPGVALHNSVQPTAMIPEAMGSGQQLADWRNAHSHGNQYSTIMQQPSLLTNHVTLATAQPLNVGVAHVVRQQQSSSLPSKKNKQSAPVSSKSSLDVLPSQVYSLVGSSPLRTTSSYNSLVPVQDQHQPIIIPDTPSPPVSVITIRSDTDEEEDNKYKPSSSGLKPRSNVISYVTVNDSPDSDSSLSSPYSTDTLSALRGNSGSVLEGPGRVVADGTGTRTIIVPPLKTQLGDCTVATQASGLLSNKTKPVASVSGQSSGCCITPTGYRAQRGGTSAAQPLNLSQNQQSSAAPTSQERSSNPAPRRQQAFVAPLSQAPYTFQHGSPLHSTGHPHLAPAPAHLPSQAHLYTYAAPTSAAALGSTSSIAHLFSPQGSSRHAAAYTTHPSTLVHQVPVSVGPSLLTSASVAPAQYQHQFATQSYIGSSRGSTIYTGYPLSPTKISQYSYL
Sequence of Mitogen-activated protein kinase 7 (Homo sapiens) (Q13164 2-816 limits assumed): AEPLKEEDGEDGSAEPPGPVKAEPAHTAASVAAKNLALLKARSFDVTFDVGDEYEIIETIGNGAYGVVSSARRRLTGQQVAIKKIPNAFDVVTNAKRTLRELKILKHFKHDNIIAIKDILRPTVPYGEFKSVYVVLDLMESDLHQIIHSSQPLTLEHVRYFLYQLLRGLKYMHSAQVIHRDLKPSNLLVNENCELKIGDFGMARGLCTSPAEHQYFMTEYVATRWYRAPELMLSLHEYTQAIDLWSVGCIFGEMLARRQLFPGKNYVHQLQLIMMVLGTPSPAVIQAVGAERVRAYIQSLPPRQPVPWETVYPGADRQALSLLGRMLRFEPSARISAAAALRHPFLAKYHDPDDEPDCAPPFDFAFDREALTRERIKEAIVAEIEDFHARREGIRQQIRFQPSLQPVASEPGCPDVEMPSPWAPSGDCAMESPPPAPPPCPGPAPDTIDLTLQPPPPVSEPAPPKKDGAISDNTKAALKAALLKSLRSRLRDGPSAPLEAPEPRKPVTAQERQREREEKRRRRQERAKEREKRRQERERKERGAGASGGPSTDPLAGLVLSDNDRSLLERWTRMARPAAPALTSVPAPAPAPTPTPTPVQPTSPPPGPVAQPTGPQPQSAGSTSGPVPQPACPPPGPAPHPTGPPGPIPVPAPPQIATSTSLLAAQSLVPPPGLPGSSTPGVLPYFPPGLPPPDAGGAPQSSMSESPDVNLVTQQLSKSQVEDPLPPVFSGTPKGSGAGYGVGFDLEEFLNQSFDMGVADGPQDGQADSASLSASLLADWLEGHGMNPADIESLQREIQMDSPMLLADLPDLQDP
Sequence of Serine/threonine-protein kinase Nek11 (Homo sapiens) (Q8NG66 whole entry, the tested form may be a part): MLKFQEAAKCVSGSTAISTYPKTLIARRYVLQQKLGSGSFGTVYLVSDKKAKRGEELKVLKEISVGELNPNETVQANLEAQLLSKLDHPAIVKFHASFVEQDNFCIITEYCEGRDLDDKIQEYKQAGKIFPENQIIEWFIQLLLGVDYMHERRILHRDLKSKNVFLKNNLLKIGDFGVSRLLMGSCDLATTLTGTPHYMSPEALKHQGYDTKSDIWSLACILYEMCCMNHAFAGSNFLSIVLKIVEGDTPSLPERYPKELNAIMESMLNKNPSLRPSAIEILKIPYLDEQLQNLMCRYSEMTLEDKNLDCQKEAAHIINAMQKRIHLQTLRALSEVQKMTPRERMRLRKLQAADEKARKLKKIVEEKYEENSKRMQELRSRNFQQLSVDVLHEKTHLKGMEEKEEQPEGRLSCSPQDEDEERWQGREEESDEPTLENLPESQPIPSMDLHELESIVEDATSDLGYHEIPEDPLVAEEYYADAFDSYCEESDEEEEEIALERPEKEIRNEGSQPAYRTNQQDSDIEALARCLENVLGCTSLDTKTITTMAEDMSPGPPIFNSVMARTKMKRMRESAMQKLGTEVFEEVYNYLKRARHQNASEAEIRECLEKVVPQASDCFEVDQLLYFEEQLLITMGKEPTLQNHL
Sequence of Phosphatidylinositol 4,5-bisphosphate 3-kinase catalytic subunit alpha isoform (Homo sapiens), P42336 [H1047Y] (P42336 whole entry H1047Y, the tested form may be a part, canonical isoform): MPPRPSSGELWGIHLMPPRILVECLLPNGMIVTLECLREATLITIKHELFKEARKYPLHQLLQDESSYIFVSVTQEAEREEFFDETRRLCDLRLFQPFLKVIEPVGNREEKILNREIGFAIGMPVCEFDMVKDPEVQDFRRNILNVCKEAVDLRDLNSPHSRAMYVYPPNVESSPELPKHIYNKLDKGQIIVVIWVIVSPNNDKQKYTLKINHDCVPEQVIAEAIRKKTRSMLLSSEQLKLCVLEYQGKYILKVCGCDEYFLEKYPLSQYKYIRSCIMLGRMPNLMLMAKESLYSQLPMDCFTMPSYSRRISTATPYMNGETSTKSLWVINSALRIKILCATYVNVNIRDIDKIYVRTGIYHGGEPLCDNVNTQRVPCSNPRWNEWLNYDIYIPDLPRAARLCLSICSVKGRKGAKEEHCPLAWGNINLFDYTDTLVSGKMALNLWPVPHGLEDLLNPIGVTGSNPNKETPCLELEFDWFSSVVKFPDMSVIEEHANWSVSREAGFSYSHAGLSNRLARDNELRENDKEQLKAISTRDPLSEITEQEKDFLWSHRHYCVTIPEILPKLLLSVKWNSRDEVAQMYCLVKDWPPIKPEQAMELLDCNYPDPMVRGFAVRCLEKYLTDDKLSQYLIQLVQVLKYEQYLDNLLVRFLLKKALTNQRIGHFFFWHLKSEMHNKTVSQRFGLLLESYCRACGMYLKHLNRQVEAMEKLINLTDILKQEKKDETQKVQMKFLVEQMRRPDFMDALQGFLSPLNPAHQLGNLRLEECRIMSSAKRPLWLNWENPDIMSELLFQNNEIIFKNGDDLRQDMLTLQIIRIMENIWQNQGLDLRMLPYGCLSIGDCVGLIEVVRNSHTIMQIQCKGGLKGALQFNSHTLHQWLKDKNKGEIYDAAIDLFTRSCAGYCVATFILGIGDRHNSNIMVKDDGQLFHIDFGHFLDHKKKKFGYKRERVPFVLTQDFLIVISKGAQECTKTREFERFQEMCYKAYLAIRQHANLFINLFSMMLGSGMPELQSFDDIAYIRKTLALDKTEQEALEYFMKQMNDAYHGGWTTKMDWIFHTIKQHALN
Sequence of Non-receptor tyrosine-protein kinase TYK2 (Homo sapiens) (P29597 whole entry, the tested form may be a part): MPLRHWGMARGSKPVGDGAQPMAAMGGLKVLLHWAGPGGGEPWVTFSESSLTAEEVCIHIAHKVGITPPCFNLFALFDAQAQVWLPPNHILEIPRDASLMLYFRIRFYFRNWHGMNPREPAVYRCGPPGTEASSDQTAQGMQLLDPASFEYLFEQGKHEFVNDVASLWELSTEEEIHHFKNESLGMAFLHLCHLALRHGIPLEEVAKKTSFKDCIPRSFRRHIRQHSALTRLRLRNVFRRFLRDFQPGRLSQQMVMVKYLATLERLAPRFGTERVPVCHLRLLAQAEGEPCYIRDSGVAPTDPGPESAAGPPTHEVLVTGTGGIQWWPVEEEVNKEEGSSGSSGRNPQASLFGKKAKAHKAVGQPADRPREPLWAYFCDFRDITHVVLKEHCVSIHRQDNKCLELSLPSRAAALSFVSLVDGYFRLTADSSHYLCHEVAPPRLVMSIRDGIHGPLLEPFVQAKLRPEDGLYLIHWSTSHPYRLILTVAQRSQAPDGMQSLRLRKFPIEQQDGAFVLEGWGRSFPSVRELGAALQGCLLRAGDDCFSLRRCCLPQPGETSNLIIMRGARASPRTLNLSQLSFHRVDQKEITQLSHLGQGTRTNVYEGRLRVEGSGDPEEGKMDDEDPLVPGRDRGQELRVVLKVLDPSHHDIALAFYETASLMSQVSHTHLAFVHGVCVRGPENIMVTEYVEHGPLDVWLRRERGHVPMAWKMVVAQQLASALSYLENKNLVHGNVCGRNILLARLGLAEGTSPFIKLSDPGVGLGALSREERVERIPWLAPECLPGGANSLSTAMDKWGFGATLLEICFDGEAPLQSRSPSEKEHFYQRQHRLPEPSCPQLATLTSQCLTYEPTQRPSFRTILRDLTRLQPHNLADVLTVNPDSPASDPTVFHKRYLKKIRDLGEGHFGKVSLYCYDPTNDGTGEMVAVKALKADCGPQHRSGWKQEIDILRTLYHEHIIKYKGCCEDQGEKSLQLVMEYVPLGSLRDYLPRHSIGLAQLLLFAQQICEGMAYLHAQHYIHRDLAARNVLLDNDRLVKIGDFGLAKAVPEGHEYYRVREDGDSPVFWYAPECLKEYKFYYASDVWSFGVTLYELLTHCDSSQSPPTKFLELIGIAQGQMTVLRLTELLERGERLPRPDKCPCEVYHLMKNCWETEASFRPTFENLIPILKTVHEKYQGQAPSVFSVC

Compound `CCC(=O)Nc1ccc(C(=O)Nc2ccc(Nc3ncc4c(n3)N(C)c3ccc(C)cc3C(=O)N4C)cc2)cc1` has an Activity [1] of 76%, an Activity [2] of 100% and an Activity [3] of 58%. It also gave an Activity [4] of 72%, an Activity [5] of 100% and an Activity [6] of 91%. For the same compound, the Activity [7] was 96%, the Activity [8] was 80% and the Activity [9] was 97%. For the same compound, the Activity [10] was 67%, the Activity [11] was 79% and the Activity [12] was 97%. It also gave an Activity [13] of 82%, an Activity [14] of 78% and an Activity [15] of 98%. The Activity [16] was 95%, the Activity [17] was 96% and the Activity [18] was 100%. It also gave an Activity [19] of 72%, an Activity [20] of 68% and an Activity [21] of 94%. For the same compound, the Activity [22] was 81%, the Activity [23] was 58% and the Activity [24] was 77%. For the same compound, the Activity [25] was 100%.
`C=CC(=O)Nc1ccc(C(=O)Nc2ccc(Nc3ncc4c(n3)N(C)c3ccc(C)cc3C(=O)N4C)cc2)cc1` showed an Activity [1] of 77%, an Activity [2] of 100% and an Activity [3] of 86%. The Activity [4] was 78%, the Activity [5] was 93% and the Activity [6] was 100%. For the same compound, the Activity [7] was 93%, the Activity [8] was 92% and the Activity [9] was 86%. For the same compound, the Activity [10] was 87%, the Activity [11] was 100% and the Activity [12] was 91%. It also gave an Activity [13] of 87%, an Activity [14] of 97% and an Activity [15] of 96%. The Activity [16] was 96%, the Activity [17] was 100% and the Activity [18] was 98%. It also gave an Activity [19] of 62%, an Activity [20] of 96% and an Activity [21] of 100%. The Activity [22] was 95%, the Activity [23] was 73% and the Activity [24] was 93%. It also gave an Activity [25] of 100%.
